Experimental findings from ChEMBL document CHEMBL1949532, “Novel dendrimeric lipopeptides with antifungal activity” (Bioorg Med Chem Lett, 2012) are described below.

In series [1] the test system is Staphylococcus aureus. The series can be described thus: Antibacterial activity against Staphylococcus aureus ATCC 25923 after 18 to 24 hrs by serial broth microdilution susceptibility test. It is filed as functional. Put shortly: (§1)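 MIC determined by serial microdilution in microplates. Candida inocula were prepared in L-glutamine-deficient RPMI-1640 medium.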

Series [2] deals with Pseudomonas aeruginosa. The experiment in a line: Antibacterial activity against Pseudomonas aeruginosa ATCC 27853 after 18 to 24 hrs by serial broth microdilution susceptibility test. It is filed as functional. In a few lines:
as §1

In series [3] the test system is Escherichia coli. The experiment in a line: Antibacterial activity against Escherichia coli ATCC 25922 after 18 to 24 hrs by serial broth microdilution susceptibility test. The series is classed as functional. Put shortly:
as §1

Series [4] concerns Staphylococcus aureus. The experiment in a line: Antibacterial activity against Staphylococcus aureus ATCC 43300 after 18 to 24 hrs by serial broth microdilution susceptibility test. It is filed as functional. Put shortly: as §1
For series [5], the system named is Klebsiella pneumoniae subsp. pneumoniae. The experiment in a line: Antibacterial activity against Klebsiella pneumoniae subsp. pneumoniae ATCC 13882 after 18 to 24 hrs by serial broth microdilution susceptibility test. It is filed as functional. Put shortly:
as §1

Series [6] relates to Bordetella bronchiseptica. The series can be described thus: Antibacterial activity against Bordetella bronchiseptica ATCC 4617 after 18 to 24 hrs by serial broth microdilution susceptibility test. It is filed as functional. In a few lines: as §1
Series [7] deals with Acinetobacter baumannii. The series can be described thus: Antibacterial activity against Acinetobacter baumannii ATCC 19606 after 18 to 24 hrs by serial broth microdilution susceptibility test. Particulars: ATCC 19606 = CIP 70.34 = JCM 6841. It is filed as functional. In a few lines:
as §1

Series [8] has as its system Escherichia coli. The series can be described thus: Antibacterial activity against Escherichia coli ATCC BAA-198 after 18 to 24 hrs by serial broth microdilution susceptibility test. The series is classed as functional. Put shortly: as §1
The test system of series [9] is Candida albicans. The experiment in a line: Antifungal activity against Candida albicans ATCC 90028 after 24 to 48 hrs by serial broth microdilution susceptibility test. It is filed as functional. Put shortly: as §1
Series [10] has as its system Candida parapsilosis. The series can be described thus: Antifungal activity against Candida parapsilosis ATCC 22019 after 24 to 48 hrs by serial broth microdilution susceptibility test. The series is classed as functional. Particulars: Lodderomyces parapsilosis. In a few lines:
as §1

The subject of series [11] is Pichia kudriavzevii. The experiment in a line: Antifungal activity against Candida krusei ATCC 6258 after 24 to 48 hrs by serial broth microdilution susceptibility test. It is filed as functional. Put shortly:
as §1

The nature of series [12]: Toxicity in human erythrocytes assessed as hemolysis at above MIC after 30 mins by spectrophotometry. The series is classed as cell-based. Particulars: erythrocyte, 0.5 h. Put shortly: (§2)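 Human erythrocytes suspended in PBS were exposed to lipopeptides at 0.001–0.4 mmol/l and hemolysis was measured.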
A short description of series [13]: Toxicity in human erythrocytes suspended in L-glutamine deficient RPMI-1640 assessed as hemolysis after 30 mins by spectrophotometry relative to human erythrocytes suspended in PBS buffer. Particulars: erythrocyte, 0.5 h. The series is classed as cell-based. In a few lines: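 Hemolysis was measured for human erythrocytes resuspended in L-glutamine-deficient RPMI-1640 (the Candida MIC medium) and compared with erythrocytes suspended in PBS.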

Series [14] is described as follows: Inhibition of beta (1,3) glucan synthase in Candida albicans cell membrane using UDP-Glc as substrate assessed as aniline blue-glucan complex formation by microtiter-based fluorescence method. In a few lines:
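β(1,3)-glucan synthase in the membrane fraction of C. albicans was assayed by a microtiter-based fluorescence method across a concentration range. Values are means of three independent experiments (SD); IC50 was determined.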

The nature of series [15]: Toxicity in human erythrocytes assessed as hemolysis at 100 uM after 30 mins by spectrophotometry. It is filed as cell-based, Erythrocyte. Particulars: read-out: Activity. In a few lines:
as §2

The test system of series [16] is Candida albicans. The experiment in a line: Antifungal activity against Candida albicans ATCC 10231 assessed as increase in intracellular potassium release after 30 mins. The series is classed as functional, organism-based. In a few lines: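 Efflux of K+ from C. albicans cells was monitored continuously with a potassium-selective electrode. Release was expressed relative to a positive control, and EK50 was taken as the concentration releasing 50% of intracellular potassium.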

For series [17], the system named is Candida albicans. The series can be described thus: Antifungal activity against Candida albicans ATCC 10231 assessed as alteration in cell envelope at 4 uM after 2 hrs by scanning electron microscopy. The series is classed as functional, organism-based.
Series [18] concerns Candida albicans. The experiment in a line: Antifungal activity against Candida albicans ATCC 10231 assessed as leakage of intracellular contents at 4 uM after 2 hrs by scanning electron microscopy. It is filed as functional, organism-based.
The subject of series [19] is Candida albicans. The series can be described thus: Antifungal activity against Candida albicans ATCC 10231 assessed as massive destruction of cell surface at 64 uM after 2 hrs by scanning electron microscopy. The series is classed as functional, organism-based.
Series [20] can be described thus: Toxicity in human erythrocytes assessed as hemolysis at 300 uM after 30 mins by spectrophotometry. The series is classed as cell-based, Erythrocyte. Particulars: read-out: Activity. Put shortly: as §2
Series [21] is described as follows: Toxicity in human erythrocytes assessed as hemolysis at 50 uM after 30 mins by spectrophotometry. It is filed as cell-based, Erythrocyte. Particulars: read-out: Activity. In a few lines: as §2

≈ marks a conversion by molar mass, not a printed value. Calls of active or inactive are those of the source. The rule behind the calls is not given here. Starred links: 1 amine or outer side, 2 acyl side, 3 side chain; linkers in the order of their positions; H or OH if unused. Positions of bridges follow the written chain, without caps; N, C: chain ends. Non-standard residues stand in square brackets, D forms with d. Residues, ends and D or L forms follow the SMILES beside them. *: point of attachment. Orn(4R-OH,5R-OH) = O=C([C@H](C[C@@H](O)[C@@H](O)N[*:3])N[*:1])[*:2]; hTyr(3S-OH,4S-OH) = N[C@H](C(=O)O)[C@H](O)[C@@H](O)c1ccc(O)cc1; Pro(3S-OH,4S-Me) = C[C@H]1CN[C@H](C(=O)O)[C@H]1O; Palmitoyl = CCCCCCCCCCCCCCCC(=O)*; Hyp = O=C(O)[C@@H]1C[C@@H](O)CN1 Bounds are passed on as bounds.

As for `CCCCCCCCCCCCNC(=O)[C@H](Cc1ccccc1)NC(=O)[C@H](CCCCNC(=O)[C@@H](N)CCCCN)NC(=O)[C@@H](N)CCCCN.Cl.Cl.Cl.Cl`, the MIC was 8 µM in [1]; 64 µM in series [2]; 32 µM in [3]; 4 µM in series [4]; > 256 µM in series [5]; 8 µM in series [6]. Also, the minimum inhibitory concentration (MIC) in [7] is > 256 µM; in series [8] it was 64 µM; in [9], 16 µM; in [10] it was 4 µM; in series [11], 4 µM. In addition, the Activity entry in series [12] is listed as “Toxic”; in series [13], “Non-toxic”.
In series [9], `CCCCCCCCCCCCCCCC(=O)N[C@H]1C[C@@H](O)[C@@H](O)NC(=O)[C@@H]2[C@@H](O)[C@@H](C)CN2C(=O)[C@H]([C@@H](C)O)NC(=O)[C@H]([C@H](O)[C@@H](O)c2ccc(O)cc2)NC(=O)[C@@H]2C[C@@H](O)CN2C(=O)[C@H]([C@@H](C)O)NC1=O` [ACULEACIN A] (Palmitoyl-[Orn(4R-OH,5R-OH)]T[Hyp][hTyr(3S-OH,4S-OH)]T[Pro(3S-OH,4S-Me)]; lactam 1-C) yielded a minimum inhibitory concentration (MIC) of 0.5 µM (≈ 0.518 µg/mL). Besides, the IC50 in series [14] stood at 12 µM.
In the case of `CCCCCCCCNC(=O)[C@H](Cc1ccccc1)NC(=O)[C@H](CCCCNC(=O)[C@H](CCCCN)NC(=O)OCc1ccccc1Cl)NC(=O)[C@H](CCCCN)NC(=O)OCc1ccccc1Cl`, the minimum inhibitory concentration (MIC) in series [1] stood at 16 µM (≈ 16 µg/mL); in series [2], 32 µM (≈ 31.9 µg/mL); in series [3], 32 µM (≈ 31.9 µg/mL); in series [4], 16 µM (≈ 16 µg/mL); in [5], 128 µM (≈ 128 µg/mL); in series [6] it was 8 µM (≈ 7.98 µg/mL). The minimal inhibitory concentration (MIC) is > 256 µM in series [7]; 32 µM (≈ 31.9 µg/mL) in series [8]; 32 µM (≈ 31.9 µg/mL) in series [9]; 16 µM (≈ 16 µg/mL) in series [10]; 16 µM (≈ 16 µg/mL) in series [11]. Besides, the hemolysis at 0.5 h, 100 µM in series [15] stood at 10%.
For NYSTATIN, the EC50 in series [16] came out at 2.4 µM.
In the case of `CCCCCCCCCCCCNC(=O)[C@H](Cc1ccccc1)NC(=O)[C@H](CCCCNC(=O)[C@H](CCCCN)NC(=O)OCc1ccccc1)NC(=O)[C@H](CCCCN)NC(=O)OCc1ccccc1.Cl.Cl`, the MIC was 15 µM in [1]; 64 µM in series [2]; 30 µM in series [3]; 8 µM in series [4]; 121 µM in series [5]; 7 µM in series [6]. Further, the minimal inhibitory concentration (MIC) in series [7] was found to be 121 µM; in series [8], 8 µM; in series [9] it was 8 µM; in series [10], 8 µM; in series [11], 8 µM. Moreover, the values for the Activity entry in series [12] and in series [13] were “Toxic” and “Non-toxic”, respectively. In addition, the result in [17], in series [18] and in series [19] was Active. Moreover, in [14], the half-inhibitory concentration (IC50) was determined as 50 µM.
Turning to `CCCCCCCCNC(=O)[C@H](Cc1ccccc1)NC(=O)[C@H](CCCCNC(=O)[C@@H](N)CCCCN)NC(=O)[C@@H](N)CCCCN`, the minimal inhibitory concentration (MIC) in [1] is 128 µM (≈ 84.6 µg/mL); in series [2] it was > 256 µM; in series [3] it was > 256 µM; in series [4], 128 µM (≈ 84.6 µg/mL); in series [5], > 256 µM; in series [6], 32 µM (≈ 21.2 µg/mL). The MIC is > 256 µM in series [7]; > 256 µM in series [8]; 256 µM (≈ 169 µg/mL) in [9]; 64 µM (≈ 42.3 µg/mL) in series [10]; 128 µM (≈ 84.6 µg/mL) in [11]. In addition, the hemolysis at 0.5 h, 300 µM in series [20] amounted to 10%.
As to `CCCCCCCCCCCCNC(=O)[C@H](Cc1ccccc1)NC(=O)[C@H](CCCCNC(=O)[C@H](CCCCN)NC(=O)OCc1ccccc1Cl)NC(=O)[C@H](CCCCN)NC(=O)OCc1ccccc1Cl`, the minimum inhibitory concentration (MIC) was 32 µM (≈ 33.7 µg/mL) in series [1]; 64 µM (≈ 67.5 µg/mL) in series [2]; 32 µM (≈ 33.7 µg/mL) in series [3]; 16 µM (≈ 16.9 µg/mL) in [4]; > 256 µM in series [5]; 8 µM (≈ 8.43 µg/mL) in [6]. For the same compound, the MIC is > 256 µM in series [7]; 32 µM (≈ 33.7 µg/mL) in series [8]; 8 µM (≈ 8.43 µg/mL) in series [9]; 8 µM (≈ 8.43 µg/mL) in series [10]; 8 µM (≈ 8.43 µg/mL) in series [11]. In addition, the hemolysis at 0.5 h, 50 µM in [21] came to 10%. In addition, the hemolysis at 0.5 h, 100 µM in series [15] was found to be 13%. Besides, in series [14], the half-maximal inhibitory concentration (IC50) was found to be 50 µM.
